Laboratory results from paper PMC6543826 (Bioorganic chemistry, 2018).
Several values for one entry are separate records, joined by “and”; a condition that tells them apart may be missing. Identical values can stand only once.

Legend:
[1] = test system: U251; experiment: cells; assay type: cell-based
[2] = biological target: JNK2 (Homo sapiens, UniProt P45984); experiment: in vitro kinase assay, GST-c-Jun; assay type: biochemical
[3] = test system: SNB-75; experiment: cells; assay type: cell-based
[4] = test system: MOLT-4; experiment: cells; assay type: cell-based
[5] = test system: MDA-MB-435; experiment: cells; assay type: cell-based
[6] = test system: SK-MEL-28; experiment: cells; assay type: cell-based
[7] = test system: HT29; experiment: cells; assay type: cell-based
[8] = test system: KM 12; experiment: cells; assay type: cell-based
[9] = test system: SN12C; experiment: cells; assay type: cell-based
[10] = test system: NCI-60 panel of tumor cell lines
[11] = test system: SK-MEL-5; experiment: cells; assay type: cell-based
[12] = test system: OVCAR-4; experiment: cells; assay type: cell-based
[13] = biological target: ERK1 (Homo sapiens, UniProt P27361); experiment: in vitro radioactive kinase assay, Ets-1 phosphorylation by ERK1; assay type: biochemical; settings: ERK1 IC50, 100 μM ATP, 10 μM Ets-1
How it was run: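 Radiometric assay at 28–30 °C in 25 mM HEPES pH 7.5, 50 mM KCl, 0.1 mM EDTA/EGTA, 2 mM DTT, 11 mM MgCl2, 10 μg mL−1 BSA and 5% DMSO (final). 2 nM activated ERK1 was used with 10 μM His-Ets-1 (1–138). Reactions were started with [γ-32P]ATP (10 or 100 μM). IC50 came from fitting rate versus inhibitor concentration to a hyperbolic decay equation.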

[14] = test system: SK-OV-3; experiment: cells; assay type: cell-based
[15] = test system: RXF 393; experiment: cells; assay type: cell-based
[16] = test system: HL-60 (TB); experiment: cells; assay type: cell-based
[17] = test system: SK-MEL-2; experiment: cells; assay type: cell-based
[18] = test system: MALME-3M; experiment: cells; assay type: cell-based
[19] = test system: CCRF-CEM; experiment: cells; assay type: cell-based
[20] = test system: HCT-116; experiment: cells; assay type: cell-based
[21] = test system: HOP-62; experiment: cells; assay type: cell-based
[22] = test system: IGROV1; experiment: cells; assay type: cell-based
[23] = test system: K-562; experiment: cells; assay type: cell-based
[24] = test system: BT-549; experiment: cells; assay type: cell-based
[25] = biological target: p38MAPKα (Homo sapiens, UniProt Q16539); experiment: in vitro kinase assay, GST-ATF2; assay type: biochemical
[26] = test system: M14; experiment: cells; assay type: cell-based
[27] = test system: T-47D; experiment: cells; assay type: cell-based
[28] = test system: HCT-15; experiment: cells; assay type: cell-based
[29] = test system: MDA-MB-468; experiment: cells; assay type: cell-based
[30] = test system: PC-3; experiment: cells; assay type: cell-based
[31] = test system: NCI-H460; experiment: cells; assay type: cell-based
[32] = test system: NCI-H23; experiment: cells; assay type: cell-based
[33] = test system: UACC-62; experiment: cells; assay type: cell-based
[34] = test system: HCC-2998; experiment: cells; assay type: cell-based
[35] = test system: OVCAR-5; experiment: cells; assay type: cell-based

p38MAPKα, sequence (Q16539 whole entry): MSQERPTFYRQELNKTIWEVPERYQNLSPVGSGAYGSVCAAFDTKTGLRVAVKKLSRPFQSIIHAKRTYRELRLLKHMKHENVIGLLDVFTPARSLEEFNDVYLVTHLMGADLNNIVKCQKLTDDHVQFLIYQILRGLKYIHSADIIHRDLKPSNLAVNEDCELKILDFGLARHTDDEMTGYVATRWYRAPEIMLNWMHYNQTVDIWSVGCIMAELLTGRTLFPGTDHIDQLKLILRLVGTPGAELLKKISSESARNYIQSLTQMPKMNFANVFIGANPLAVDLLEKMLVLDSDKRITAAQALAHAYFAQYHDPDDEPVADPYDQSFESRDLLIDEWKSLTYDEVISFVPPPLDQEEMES
JNK2, sequence (P45984 whole entry): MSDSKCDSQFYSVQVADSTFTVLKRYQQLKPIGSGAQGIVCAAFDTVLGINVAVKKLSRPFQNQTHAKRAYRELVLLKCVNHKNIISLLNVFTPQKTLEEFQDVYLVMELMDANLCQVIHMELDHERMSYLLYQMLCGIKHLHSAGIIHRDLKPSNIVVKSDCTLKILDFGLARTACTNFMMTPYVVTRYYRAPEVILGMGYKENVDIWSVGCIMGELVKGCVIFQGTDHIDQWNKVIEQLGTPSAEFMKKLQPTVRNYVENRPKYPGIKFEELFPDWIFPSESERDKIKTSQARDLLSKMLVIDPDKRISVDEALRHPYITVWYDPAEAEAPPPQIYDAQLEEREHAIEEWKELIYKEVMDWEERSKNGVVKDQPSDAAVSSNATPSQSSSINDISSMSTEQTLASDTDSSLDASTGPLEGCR
ERK1, sequence (P27361 whole entry, species assumed): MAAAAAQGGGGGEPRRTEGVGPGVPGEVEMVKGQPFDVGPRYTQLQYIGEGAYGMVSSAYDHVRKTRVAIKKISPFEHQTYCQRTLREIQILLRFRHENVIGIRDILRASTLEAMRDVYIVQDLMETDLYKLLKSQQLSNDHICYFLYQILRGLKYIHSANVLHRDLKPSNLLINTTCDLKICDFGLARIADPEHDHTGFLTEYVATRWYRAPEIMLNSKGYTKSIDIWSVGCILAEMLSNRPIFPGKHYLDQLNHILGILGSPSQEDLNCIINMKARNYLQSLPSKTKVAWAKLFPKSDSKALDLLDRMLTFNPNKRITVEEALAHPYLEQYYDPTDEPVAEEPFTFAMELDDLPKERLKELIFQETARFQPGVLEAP

O=C1c2ccccc2C(=O)c2c1oc1c2c(=O)[nH]c2ccc(Cl)cc21 [3b, 2-Chloronaphtho[2′,3′:4,5]furo[3,2-c]quinoline-6,7,12(5H)-trione]
GI50 ([1]; Homo sapiens, U-251): 0.27 µM
CC50 ([1]; Homo sapiens, U-251, read-out: LC50): 2.82 µM
Growth percent (G%) ([1]; U251, 10^−5 M, 48 h): −77.55%
TGI ([1]; U251, five-dose): 0.76 µM
IC50 [2]: 24 ± 1.24 µM
ability to inhibit JNK2 (in words) [2]: little tendency to inhibit
GI50 ([3]; Homo sapiens, SNB-75): 0.16 µM
CC50 ([3]; Homo sapiens, SNB-75, read-out: LC50): 1.29 µM
Growth percent (G%) ([3]; SNB-75, 10^−5 M, 48 h): −9.01%
TGI ([3]; SNB-75, five-dose): 0.42 µM
GI50 ([4]; Homo sapiens, MOLT-4): 0.44 µM
CC50 ([4]; Homo sapiens, MOLT-4, read-out: LC50): > 100 µM
Growth percent (G%) ([4]; MOLT-4, 10^−5 M, 48 h): 18.44%
TGI ([4]; MOLT-4, five-dose): 3.16 µM
GI50 ([5]; Homo sapiens, MDA-MB-435): 0.3 µM
CC50 ([5]; Homo sapiens, MDA-MB-435, read-out: LC50): 4.07 µM
Growth percent (G%) ([5]; MDA-MB-435, 10^−5 M, 48 h): 10.25%
TGI ([5]; MDA-MB-435, five-dose): 1.20 µM
GI50 ([6]; Homo sapiens, SK-MEL-28): 0.34 µM
CC50 ([6]; Homo sapiens, SK-MEL-28, read-out: LC50): 4.68 µM
Growth percent (G%) ([6]; SK-MEL-28, 10^−5 M, 48 h): −11.84%
TGI ([6]; SK-MEL-28, five-dose): 1.23 µM
Growth percent (G%) ([7]; HT29, 10^−5 M, 48 h): 66.37%
TGI ([7]; HT29, five-dose): 12.88 µM
GI50 ([7]; Homo sapiens, HT-29): 3.72 µM
CC50 ([7]; Homo sapiens, HT-29, read-out: LC50): 39.8 µM
GI50 ([8]; Homo sapiens, KM12): 0.45 µM
CC50 ([8]; Homo sapiens, KM12, read-out: LC50): 27.5 µM
Growth percent (G%) ([8]; KM 12, 10^−5 M, 48 h): 0.12%
TGI ([8]; KM 12, five-dose): 3.02 µM
Growth percent (G%) ([9]; 10^−5 M, 48 h): −26.26%
GI50 ([9]; Homo sapiens): 0.2 µM
CC50 ([9]; Homo sapiens, read-out: LC50): 1.35 µM
TGI ([9]; five-dose): 0.47 µM
Average G% ([10]; average over tested NCI-60 cell lines, 10^−5 M (10 μM), 48 h): −4.7% and −4.5% and −4.69%
TGI values, range over all cell lines ([10]; five-dose): 0.35 to 27.54 µM
TGI, average ([10]; five-dose): 1.02 µM
GI50 ([11]; Homo sapiens, SK-MEL-5): 1.3 µM
CC50 ([11]; Homo sapiens, SK-MEL-5, read-out: LC50): 3.72 µM
Growth percent (G%) ([11]; SK-MEL-5, 10^−5 M, 48 h): 12.31%
TGI ([11]; SK-MEL-5, five-dose): 1.20 µM
GI50 ([12]; Homo sapiens, OVCAR-4): 0.17 µM
CC50 ([12]; Homo sapiens, OVCAR-4, read-out: LC50): 1.51 µM
Growth percent (G%) ([12]; OVCAR-4, 10^−5 M, 48 h): −42.04%
TGI ([12]; OVCAR-4, five-dose): 0.45 µM
IC50 [13]: 0.5 ± 0.09 µM
GI50 ([14]; Homo sapiens, SK-OV-3): 0.35 µM
CC50 ([14]; Homo sapiens, SK-OV-3, read-out: LC50): 5.62 µM
Growth percent (G%) ([14]; SK-OV-3, 10^−5 M, 48 h): 1.64%
TGI ([14]; SK-OV-3, five-dose): 1.78 µM
GI50 ([15]; Homo sapiens, RXF 393): 0.21 µM
CC50 ([15]; Homo sapiens, RXF 393, read-out: LC50): 2.51 µM
Growth percent (G%) ([15]; RXF 393, 10^−5 M, 48 h): −46.34%
TGI ([15]; RXF 393, five-dose): 0.58 µM
Growth percent (G%) ([16]; HL-60(TB), 10^−5 M, 48 h): 94.52%
TGI ([16]; HL-60 (TB), five-dose): 5.25 µM
GI50 ([16]; Homo sapiens, HL-60): 1.7 µM
CC50 ([16]; Homo sapiens, HL-60, read-out: LC50): 34.8 µM
GI50 ([17]; Homo sapiens, SK-MEL-2): 1.74 µM
CC50 ([17]; Homo sapiens, SK-MEL-2, read-out: LC50): 19.9 µM
Growth percent (G%) ([17]; SK-MEL-2, 10^−5 M, 48 h): 31.83%
TGI ([17]; SK-MEL-2, five-dose): 5.13 µM
GI50 ([18]; Homo sapiens, Malme-3M): 0.23 µM
CC50 ([18]; Homo sapiens, Malme-3M, read-out: LC50): 0.85 µM
Growth percent (G%) ([18]; MALME-3M, 10^−5 M, 48 h): −51.66%
Growth percent (G%) ([19]; 10^−5 M, 48 h): 29.04%
GI50 ([19]; Homo sapiens): 0.41 µM
CC50 ([19]; Homo sapiens, read-out: LC50): > 100 µM
TGI ([19]; five-dose): 4.86 µM
Growth percent (G%) ([20]; HCT-116, 10^−5 M, 48 h): −12.24%
TGI ([20]; HCT-116, five-dose): 1.10 µM
GI50 ([20]; Homo sapiens, HCT-116): 0.31 µM
CC50 ([20]; Homo sapiens, HCT-116, read-out: LC50): 4.57 µM
Growth percent (G%) ([21]; HOP-62, 10^−5 M, 48 h): −38.70%
TGI ([21]; HOP-62, five-dose): 0.65 µM
GI50 ([21]; Homo sapiens, HOP-62): 0.2 µM
CC50 ([21]; Homo sapiens, HOP-62, read-out: LC50): 3.24 µM
GI50 ([22]; Homo sapiens, IGROV-1): 0.22 µM
CC50 ([22]; Homo sapiens, IGROV-1, read-out: LC50): 3.47 µM
Growth percent (G%) ([22]; IGROV1, 10^−5 M, 48 h): −3.63%
TGI ([22]; IGROV1, five-dose): 0.74 µM
GI50 ([23]; Homo sapiens, K562): 0.37 µM
CC50 ([23]; Homo sapiens, K562, read-out: LC50): 50.1 µM
Growth percent (G%) ([23]; K-562, 10^−5 M, 48 h): 12.90%
TGI ([23]; K-562, five-dose): 2.00 µM
Growth percent (G%) ([24]; BT-549, 10^−5 M, 48 h): 37.99%
TGI ([24]; BT-549, five-dose): 1.32 µM
GI50 ([24]; Homo sapiens, BT-549): 0.3 µM
CC50 ([24]; Homo sapiens, BT-549, read-out: LC50): 6.76 µM
ability to inhibit p38MAPKα (in words) [25]: little tendency to inhibit
IC50 ([25]; p38MAPKα IC50, 10 μM GST-ATF2): 28 µM and 27.9 µM
GI50 ([26]; Homo sapiens, M14): 0.4 µM
CC50 ([26]; Homo sapiens, M14, read-out: LC50): 4.57 µM
Growth percent (G%) ([26]; M14, 10^−5 M, 48 h): 10.44%
TGI ([26]; M14, five-dose): 1.51 µM
GI50 ([27]; Homo sapiens, T47D): 0.26 µM
CC50 ([27]; Homo sapiens, T47D, read-out: LC50): 5.13 µM
Growth percent (G%) ([27]; T-47D, 10^−5 M, 48 h): −58.11%
TGI ([27]; T-47D, five-dose): 0.98 µM
Growth percent (G%) ([28]; HCT-15, 10^−5 M, 48 h): −31.10%
TGI ([28]; HCT-15, five-dose): 0.51 µM
GI50 ([28]; Homo sapiens, HCT-15): 0.21 µM
CC50 ([28]; Homo sapiens, HCT-15, read-out: LC50): 2 µM
GI50 ([29]; Homo sapiens, MDA-MB-468): 0.25 µM
CC50 ([29]; Homo sapiens, MDA-MB-468, read-out: LC50): 4.57 µM
Growth percent (G%) ([29]; MDA-MB-468, 10^−5 M, 48 h): −32.41%
TGI ([29]; MDA-MB-468, five-dose): 0.87 µM
GI50 ([30]; Homo sapiens, PC-3): 0.18 µM
CC50 ([30]; Homo sapiens, PC-3, read-out: LC50): 1.58 µM
Growth percent (G%) ([30]; PC-3, 10^−5 M, 48 h): −33.26%
TGI ([30]; PC-3, five-dose): 0.46 µM
GI50 ([31]; Homo sapiens, NCI-H460): 0.22 µM
CC50 ([31]; Homo sapiens, NCI-H460, read-out: LC50): 1.48 µM
Growth percent (G%) ([31]; NCI-H460, 10^−5 M, 48 h): −69.73%
TGI ([31]; NCI-H460, five-dose): 0.49 µM
GI50 ([32]; Homo sapiens, NCI-H23): 0.35 µM
CC50 ([32]; Homo sapiens, NCI-H23, read-out: LC50): 7.08 µM
Growth percent (G%) ([32]; NCI-H23, 10^−5 M, 48 h): 21.21%
TGI ([32]; NCI-H23, five-dose): 1.82 µM
GI50 ([33]; Homo sapiens, UACC-62): 0.28 µM
CC50 ([33]; Homo sapiens, UACC-62, read-out: LC50): 3.98 µM
Growth percent (G%) ([33]; UACC-62, 10^−5 M, 48 h): 75.08%
TGI ([33]; UACC-62, five-dose): 1.15 µM
Growth percent (G%) ([34]; HCC-2998, 10^−5 M, 48 h): 65.07%
TGI ([34]; HCC-2998, five-dose): 2.57 µM
CC50 ([34]; Homo sapiens, HCC 2998, read-out: LC50): 9.12 µM
GI50 ([35]; Homo sapiens, OVCAR-5): 3.47 µM
CC50 ([35]; Homo sapiens, OVCAR-5, read-out: LC50): 40.7 µM
Growth percent (G%) ([35]; OVCAR-5, 10^−5 M, 48 h): 52.70%
TGI ([35]; OVCAR-5, five-dose): 14.79 µM
